For experiment [1], the system named is SAS cells. The experiment in a line: Colony formation. The experiment is classed as cell-based, human. Particulars: for inhibition at 10 µM: read-out: inhibition/reduction of colony formation. In a few lines: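 SAS cells were seeded at 2 × 10^3 per well and attached for 24 h. Test compound (1–20 μM range) was given for 24 h, then replaced with fresh medium for 10 days of growth. Colonies were washed in PBS, fixed in 70% ethanol for 4 h at −20 °C, stained with 0.01% crystal violet and counted. Plating efficiency = colonies/cells plated × 100. Survival fraction = PE treated/PE control.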

In experiment [2] the test system is SAS cells. Kind of experiment: Wound-healing scratch assay. The experiment is classed as cell-based, human. The following applies: 24 h. In a few lines: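 SAS cells were seeded at 6 × 10^5 per well and grown to a monolayer. Cells were serum-starved in DMEM for 6 h to block proliferation, then scratched with a pipette tip and PBS-washed. Test compound was added and wounds were imaged at 0 and 24 h. Percentage wound area remaining is reported as mean ± SD, Student's t test, p < 0.05.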

Experiment [3] concerns Bcl-2, caspases, COX-2, MMP-9, survivin, VEGF, Akt/mTOR and STAT-3 in SAS cells. The experiment in a line: Western blot analysis of proteins involved in OSCC. The experiment is classed as cell-based, human. Particulars: 24 h, AA2 2.5, 5, 10 μM, AA3 10, 15, 20 μM. In a few lines:
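SAS cells were seeded at 4 × 10^5 per well, attached 24 h, then treated 24 h with test compound (0–20 μM). Lysis buffer: 20 mM HEPES, 250 mM NaCl, 2 mM EDTA, 0.1% Triton X-100, 1 mM DTT, protease inhibitors. Protein was quantified by Bradford and equal amounts run on 12% SDS-PAGE, then transferred to nitrocellulose. Blocking was 5% milk, primary antibody overnight at 4 °C, HRP secondary 2 h, ECL detection. α-Tubulin served as loading control.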
(In general: In western blotting, separated proteins are transferred to a membrane and probed.)

The test system of experiment [4] is esophageal cancer cell line T.Tn. Kind of experiment: MTT cell proliferation assay, T.Tn cells. The experiment is classed as cell-based. Particulars: Homo sapiens, 72 h, read-out: IC50 value (μM) T.Tn. In a few lines: (§1)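 Human lines kept in DMEM with 10% FBS and 1% Pen-Strep at 37 °C, 5% CO2. 2 × 10^3 cells/well were seeded, grown 24 h, then exposed to test compound for 72 h (SAS and T.Tn: 0, 5, 10, 25, 50, 100 μM; HaCaT: 0, 10, 25, 50, 75, 100 μM). MTT (5 mg/mL stock) was added for 2 h, formazan dissolved in DMSO, and A570 read. Percentage proliferation was taken relative to untreated control. IC50 was read where the dose–response curve crosses 50%.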
Background: Tetrazolium assays rely on reduction of a dye to a coloured formazan, in cell work by metabolically active cells.

The subject of experiment [5] is human normal cell line HaCaT. Kind of experiment: MTT cell proliferation assay, HaCaT cells. The experiment is classed as cell-based. Particulars: 72 h, read-out: IC50 value (μM) HaCaT. In a few lines: as §1
Experiment [6] concerns SAS cells. The experiment in a line: PI-RNase-based cell-cycle analysis. Also on record: species or system human. The following applies: 24 h, AA2 1-10 μM, AA3 5-20 μM, PI-RNase flow cytometry. In a few lines:
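SAS cells were seeded at 2 × 10^5 per well, grown 24 h, then treated 24 h with test compound. Cells were trypsinized, PBS-washed and fixed overnight in 75% ethanol at −20 °C. They were stained with PI-RNase for 20 min in the dark and analysed by flow cytometry for the percentage of cells in each cycle phase.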
(Flow cytometry measures light scatter and fluorescence of single cells or particles in a stream.)

In experiment [7] the test system is SAS cells. Kind of experiment: PI-based flow cytometric analysis of cell death. Particulars: 48 h, PI staining. On the set-up: species or system human. In a few lines: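 After 24 h attachment, 2 × 10^5 SAS cells per well received test compound for 48 h. Floating cells from the medium were pooled with trypsinized cells and washed three times in PBS. The unfixed cells were resuspended in PBS with PI and analysed by flow cytometry, with percentage of dead cells recorded.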

The test system of experiment [8] is SAS cells. Kind of experiment: Annexin V-based flow cytometric analysis of apoptosis. The experiment is classed as cell-based, human. The following applies: 48 h. In a few lines:
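SAS cells were seeded at 2 × 10^5 per well, grown 24 h, then exposed to test compound for 48 h. Medium-borne and trypsinized cells were collected and washed three times in PBS. They were labelled with annexin V for 20 min, then PI for 10 min, and analysed by flow cytometry. Apoptosis was computed from quadrants Q2+Q4.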

Experiment [9] has as its system OSCC cell line SAS. Kind of experiment: MTT cell proliferation assay, SAS cells. The experiment is classed as cell-based, human. The following applies: for IC50: Homo sapiens, 72 h, read-out: IC50 value (μM) SAS; for Selectivity index (SI) IC50 (HaCaT)/IC50 (SAS): ratio of IC50 in HaCaT to IC50 in SAS.

Structures are written as SMILES.

As a reminder, the IC50 is the concentration needed to halve the response being measured. For the compound `C=C(C)[C@H]1Cc2c(oc3c4c(cc(O)c3c2=O)OC(C)(C)C=C4)-c2c(O)cc(O)c(O)c21` [AA3, artobiloxanthone], the inhibition at 10 µM in experiment [1] (Homo sapiens) was more than 80%. Besides, the “wound area (initial gap) remaining” value was “over 45%” in [2] (5 μM), “over 60%” in experiment [2] (10 μM), “over 65%” in experiment [2] (15 μM) and 90% in experiment [2] (20 μM). Further, the “effect on Akt/mTOR and STAT-3 signaling pathways” value in [3] was “inhibition of the Akt/mTOR and STAT-3 signaling pathways”. The “effect on Bcl-2 expression” value in experiment [3] is “downregulation of Bcl-2”. The “effect on caspase-3 and caspase-9” value in [3] was “activation of caspase-3 and caspase-9 in a dose-dependent manner”. Further, the 50% inhibitory concentration (IC50) is 22 µM in experiment [4], 70 µM in experiment [5] and 11 µM in experiment [9]. Besides, the “effect on cell-cycle progression” value in [6] was “arrest of these cells in the S-phase”. Besides, in [7] (20 μM), the cell death entry was “approximately 8%”. Further, the “apoptosis (percentage of apoptotic cells)” value was 8% in [8] (5 μM), 18% in experiment [8] (10 μM), 26% in [8] (15 μM) and 30% in experiment [8] (20 μM). The “Selectivity index (SI) IC50 (HaCaT)/IC50 (SAS)” value (from here on “Selectivity index (SI) IC50”) in [9] was found to be 6.4.
With `CC(C)=CCc1c(-c2cc(O)c(O)cc2O)oc2c3c(cc(O)c2c1=O)OC(C)(C)C=C3` [AA2, artonin E], in experiment [1] (Homo sapiens, read-out: inhibition of colony formation), the inhibition at 5 µM is more than 90%. For the same compound, the inhibition at 10 µM in experiment [1] (Homo sapiens) was more than 90%. The “reduction of colony formation” value in [1] (SAS cells, 2.5 μM, 24 h treatment, 10 days culture) is on record as “over 50%”. Moreover, the “wound area (initial gap) remaining” value is “approximately 25%” in experiment [2] (1 μM), 40% in experiment [2] (2.5 μM), “over 60%” in experiment [2] (5 μM) and “over 75%” in experiment [2] (10 μM). In [3], the “effect on Akt/mTOR and STAT-3 signaling pathways” value was “inhibition of the Akt/mTOR and STAT-3 signaling pathways”. Moreover, the “effect on Bcl-2 expression” value in experiment [3] is on record as “downregulation of Bcl-2”. In addition, the “effect on caspase-3 and caspase-9” value in experiment [3] is “activation of caspase-3 and caspase-9 in a dose-dependent manner”. Also, the IC50 in experiment [4] came to 8 µM; in experiment [5] it was 72 µM; in [9] it was 6 µM. In addition, the “effect on cell-cycle progression” value in experiment [6] was “arrest of these cells in the S-phase”. In addition, in experiment [7] (10 μM), the cell death entry is reported as “more than 80%”. For the same compound, the “apoptosis (percentage of apoptotic cells)” value in [8] (2.5 μM) is 8%; in experiment [8] (5 μM), 18%; in experiment [8] (10 μM), 22%. In addition, in experiment [9], the “Selectivity index (SI) IC50” value was 12.
Take `O=c1[nH]cc(F)c(=O)[nH]1` [5-FU, 5-fluorouracil, reference compound]: the IC50 came out at 4 µM in [5] and 3 µM in experiment [9]. Also, the “Selectivity index (SI) IC50” value in experiment [9] turned out to be 1.3.

The values are drawn from paper PMC11170706 (ACS Omega, 2024).
